Reference: ChEMBL document CHEMBL3745654, “N-Alkylated arylsulfonamides of (aryloxy)ethyl piperidines: 5-HT(7) receptor selectivity versus multireceptor profile” (Bioorg Med Chem, 2016)
pKi: −log10 of the molar value. Activity calls are given as the source filed them. The calls are words filed in the database; no cut-off is given here.

Columns and labels:
D(2) dopamine receptor = D(2) dopamine receptor (Homo sapiens, UniProt P14416); assay: Displacement of [3H]-Raclopride from human dopamine D2L receptor expressed in HEK293 cells incubated for 1 hr; assay type: cell-based
Method in brief: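 Membranes from HEK293 cells stably expressing human D2L receptor, with [3H]-raclopride (74.4 Ci/mmol). Buffer: Tris-HCl, EDTA, MgCl2, 120 mM NaCl, 5 mM KCl, 1.5 mM CaCl2, ascorbate. Incubation 1 h at 37 °C, then filtration. Non-specific binding defined with (+)butaclamol. Triplicates at 7–8 concentrations (10^-11 to 10^-4 M). Ki by Cheng–Prusoff.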

[1] = molecular target: T1, 5-hydroxytryptamine receptor 1A (Homo sapiens, UniProt P08908); assay: Displacement of [3H]-8-OH-DPAT from human 5-HT1A receptor expressed in HEK293 cells incubated for 1 hr; assay type: cell-based
T1 sequence (P08908 whole entry): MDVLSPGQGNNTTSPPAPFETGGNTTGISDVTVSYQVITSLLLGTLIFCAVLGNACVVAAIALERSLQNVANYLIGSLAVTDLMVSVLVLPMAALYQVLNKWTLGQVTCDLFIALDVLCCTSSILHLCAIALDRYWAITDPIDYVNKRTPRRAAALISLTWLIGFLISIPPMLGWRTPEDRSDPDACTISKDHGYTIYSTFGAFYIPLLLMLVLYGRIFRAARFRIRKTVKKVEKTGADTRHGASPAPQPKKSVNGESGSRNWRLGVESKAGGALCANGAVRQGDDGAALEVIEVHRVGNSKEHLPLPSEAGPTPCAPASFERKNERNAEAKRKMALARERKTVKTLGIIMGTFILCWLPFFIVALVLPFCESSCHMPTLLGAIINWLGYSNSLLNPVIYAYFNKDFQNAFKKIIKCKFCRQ
Method in brief: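 Membranes from HEK293 cells stably expressing human 5-HT1A receptor, with [3H]-8-OH-DPAT (187 Ci/mmol). Buffer: 50 mM Tris-HCl, 0.1 mM EDTA, 4 mM MgCl2, pargyline, 0.1% ascorbate. Incubation 1 h at room temperature, then filtration. Non-specific binding defined with 5-HT. Triplicates at 7–8 concentrations. Ki by Cheng–Prusoff.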

[2] = molecular target: 5-hydroxytryptamine receptor 7 (Homo sapiens, UniProt P34969); assay: Displacement of [3H]-5-CT from human 5-HT7B receptor expressed in HEK293 cells incubated for 1 hr; assay type: cell-based
Method in brief: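 Membranes from HEK293 cells stably expressing human 5-HT7b receptor, with [3H]-5-CT (39.2 Ci/mmol). Buffer: 50 mM Tris-HCl, 4 mM MgCl2, pargyline, 0.1% ascorbate. Incubation 1 h at 37 °C, then rapid filtration and counting of filter radioactivity. Non-specific binding defined with 5-HT. Triplicates at 7–8 concentrations (10^-11 to 10^-4 M). Ki by Cheng–Prusoff.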

[3] = molecular target: 5-hydroxytryptamine receptor 2A (Homo sapiens, UniProt P28223); assay: Displacement of [3H]-ketanserin from human 5-HT2A receptor expressed in HEK293 cells incubated for 1 hr; assay type: cell-based
Method in brief: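 Membranes from HEK293 cells stably expressing human 5-HT2A receptor, with [3H]-ketanserin (66.9 Ci/mmol). Incubation 1 h at 37 °C, then rapid filtration and counting. Triplicates at 7–8 concentrations (10^-11 to 10^-4 M). Ki by Cheng–Prusoff; means of at least three experiments.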

Mus musculus [4] = assay: Toxicity in Swiss albino mouse assessed as effect on spontaneous locomotor activity at 10 mg/kg, ip dosed 30 mins before test measured after 2 to 6 mins; assay type: organism-based; conditions: in vivo
Method in brief: (§1)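 Swiss albino mice given reference drug ip 30 min before testing (citalopram in water; SB-269970 suspended in 1% aqueous Tween 80). Ambulation counted from 2 to 6 min in individual cages by activity monitor.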

Mus musculus [5] = assay: Antidepressant-like activity in Swiss albino mouse assessed as reduction in immobility time at 10 mg/kg, ip dosed 30 mins before test measured after 6 mins by forced swim test; assay type: functional, organism-based
Method in brief: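 Male Swiss albino mice (22–26 g), 7–12/group, used once; drug suspended in 1% aqueous Tween 80 just before use, given ip 30 min before test. Blind observer. 6-min swim in a glass cylinder (25 × 10 cm) with 10 cm of water at 23–25 °C. Immobility timed over the final 4 min. Data as mean ± SEM; one-way ANOVA, then Bonferroni vs vehicle.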

Mus musculus [6] = assay: Antidepressant-like activity in Swiss albino mouse assessed as reduction in immobility time at 1.25 mg/kg, ip dosed 30 mins before test measured after 6 mins by forced swim test; assay type: functional, organism-based
Method in brief: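 Male Swiss albino mice (22–26 g), 7–12/group, used once; drug in distilled water, given ip 30 min before test. Observer blind to treatment. Mice swam 6 min in a glass cylinder (25 cm high, 10 cm diameter) holding 10 cm of water at 23–25 °C. Immobility (floating, only small head-keeping movements) was timed over the last 4 min. One-way ANOVA, then Bonferroni vs vehicle.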

Mus musculus [7] = assay: Toxicity in Swiss albino mouse assessed as effect on spontaneous locomotor activity at 1.25 mg/kg, ip dosed 30 mins before test measured after 2 to 6 mins; assay type: organism-based; conditions: in vivo; method in brief: as §1
[8] = Intrinsic clearance in mouse liver microsomes at 20 uM at pH 7.4 incubated for 15 mins by UPLC/MS analysis in presence of NADPH; assay type: ADME; conditions: read-out: CLH
[9] = Half life in mouse liver microsomes at 20 uM at pH 7.4 incubated for 15 mins by UPLC/MS analysis in presence of NADPH; assay type: ADME
Method in brief: (§2)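 Compound (20 µM) incubated with mouse liver microsomes (0.2 mg/ml) in 100 mM potassium phosphate, pH 7.4, 37 °C. Reaction started with NADPH-regenerating system; blank without NADPH run in parallel. Sampling at 5, 15, 30 and 60 min (some to 120 min), in duplicate. Levallorphan internal standard; UPLC/MS quantitation. t1/2 from ln % remaining vs time.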

[10] = Drug metabolism in mouse liver microsomes assessed as retention time of N-dealkylated metabolite at 20 uM at pH 7.4 incubated for 15 mins by UPLC/MS analysis in presence of NADPH; assay type: ADME; conditions: pH 7.4, 0.25 h; method in brief: as §2
[11] = Metabolic stability in mouse liver microsomes assessed as retention time of compound at 20 uM at pH 7.4 incubated for 15 mins by UPLC/MS analysis in presence of NADPH; assay type: ADME; conditions: pH 7.4, 0.25 h; method in brief: as §2
[12] = Drug metabolism in mouse liver microsomes assessed as retention time of hydroxylated metabolite at 20 uM at pH 7.4 incubated for 15 mins by UPLC/MS analysis in presence of NADPH; assay type: ADME; conditions: pH 7.4, 0.25 h; method in brief: as §2

D(2) dopamine receptor, sequence (P14416 whole entry): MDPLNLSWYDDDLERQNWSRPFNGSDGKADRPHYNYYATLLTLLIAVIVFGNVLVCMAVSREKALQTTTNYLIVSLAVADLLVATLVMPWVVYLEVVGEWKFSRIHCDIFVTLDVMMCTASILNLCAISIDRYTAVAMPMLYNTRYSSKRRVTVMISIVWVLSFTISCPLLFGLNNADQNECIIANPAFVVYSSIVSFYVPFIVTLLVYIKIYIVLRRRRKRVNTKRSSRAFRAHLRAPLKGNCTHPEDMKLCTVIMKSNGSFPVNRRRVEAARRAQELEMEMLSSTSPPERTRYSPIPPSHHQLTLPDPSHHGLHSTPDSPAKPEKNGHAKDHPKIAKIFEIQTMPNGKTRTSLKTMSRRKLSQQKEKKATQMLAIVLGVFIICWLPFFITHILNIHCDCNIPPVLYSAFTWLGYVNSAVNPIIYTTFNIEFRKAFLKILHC
5-hydroxytryptamine receptor 2A, sequence (P28223 whole entry): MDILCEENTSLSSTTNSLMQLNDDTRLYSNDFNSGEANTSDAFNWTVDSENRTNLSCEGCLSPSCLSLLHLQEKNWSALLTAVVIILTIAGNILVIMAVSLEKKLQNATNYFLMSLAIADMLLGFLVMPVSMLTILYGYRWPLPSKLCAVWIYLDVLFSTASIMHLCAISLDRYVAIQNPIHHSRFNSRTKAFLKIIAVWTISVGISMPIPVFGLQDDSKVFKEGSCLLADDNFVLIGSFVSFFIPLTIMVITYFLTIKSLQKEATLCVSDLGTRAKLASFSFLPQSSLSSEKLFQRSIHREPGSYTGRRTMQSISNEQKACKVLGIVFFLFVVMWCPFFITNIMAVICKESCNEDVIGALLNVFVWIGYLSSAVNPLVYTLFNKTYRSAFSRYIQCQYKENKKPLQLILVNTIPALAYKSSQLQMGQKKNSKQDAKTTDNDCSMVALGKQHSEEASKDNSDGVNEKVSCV
5-hydroxytryptamine receptor 7, sequence (P34969 whole entry): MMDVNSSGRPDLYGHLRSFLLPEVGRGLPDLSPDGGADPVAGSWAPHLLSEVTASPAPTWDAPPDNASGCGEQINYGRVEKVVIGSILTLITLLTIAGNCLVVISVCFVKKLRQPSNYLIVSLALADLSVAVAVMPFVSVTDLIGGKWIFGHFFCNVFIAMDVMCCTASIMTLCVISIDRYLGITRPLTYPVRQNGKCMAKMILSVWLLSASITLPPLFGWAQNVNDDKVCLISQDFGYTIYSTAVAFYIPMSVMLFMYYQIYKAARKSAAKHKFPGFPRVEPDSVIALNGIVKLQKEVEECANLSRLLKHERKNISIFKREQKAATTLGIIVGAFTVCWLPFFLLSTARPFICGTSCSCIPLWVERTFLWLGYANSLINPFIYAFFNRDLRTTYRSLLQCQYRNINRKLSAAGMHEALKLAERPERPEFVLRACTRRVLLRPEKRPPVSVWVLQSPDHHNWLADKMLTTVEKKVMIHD

## O=S(=O)(c1ccc(F)cc1)N(CC1CC1)C1CCN(CCOc2ccccc2-c2ccccc2)CC1
D(2) dopamine receptor
  pKi: 7.43
[1]
  pKi: 6.47
[2]
  pKi: 7.74
[3]
  pKi: 7.15

## CC(C)c1ccccc1OCCN1CCC(N(CC2CC2)S(=O)(=O)c2ccc(F)cc2)CC1
D(2) dopamine receptor
  pKi: 7.70
[1]
  pKi: 6.60
[2]
  pKi: 7.55
[3]
  pKi: 6.38

## CN(C1CCN(CCOc2ccccc2C(C)(C)C)CC1)S(=O)(=O)c1ccccc1
D(2) dopamine receptor
  pKi: 6.44
[1]
  pKi: 5.63
[2]
  pKi: 7.15
[3]
  pKi: 5.90

## CN(C1CCN(CCOc2ccccc2-c2ccccc2)CC1)S(=O)(=O)c1ccccc1
D(2) dopamine receptor
  pKi: 7.28
[1]
  pKi: 7.21
[2]
  pKi: 7.00
[3]
  pKi: 7.38

## CN(C1CCN(CCOc2ccccc2-c2ccccc2)CC1)S(=O)(=O)c1ccc(F)cc1
D(2) dopamine receptor
  pKi: 7.27
[1]
  pKi: 7.52
[2]
  pKi: 8.30
[3]
  pKi: 7.16

## CC1CCN(CC[C@H]2CCCN2S(=O)(=O)c2cccc(O)c2)CC1
Mus musculus [4]
  Activity: Non-toxic
Mus musculus [5]
  Activity: Active

## CN(C1CCN(CCOc2ccccc2C(C)(C)C)CC1)S(=O)(=O)c1ccc(F)cc1
D(2) dopamine receptor
  pKi: 6.49
[1]
  pKi: 5.04
[2]
  pKi: 7.24
[3]
  pKi: 5.97

## CC(C)c1ccccc1OCCN1CCC(N(CC2CC2)S(=O)(=O)c2cnn(C)c2)CC1
D(2) dopamine receptor
  pKi: 7.74
[1]
  pKi: 6.67
[2]
  pKi: 7.25
[3]
  pKi: 6.42

## CC(C)(C)c1ccccc1OCCN1CCC(N(CC2CC2)S(=O)(=O)c2ccc(F)cc2)CC1
D(2) dopamine receptor
  pKi: 6.80
[1]
  pKi: 4.85
[2]
  pKi: 7.28
[3]
  pKi: 5.88

## CC(C)c1ccccc1OCCN1CCC(N(C)S(=O)(=O)c2cccc(F)c2)CC1
D(2) dopamine receptor
  pKi: 7.35
[1]
  pKi: 6.72
[2]
  pKi: 7.74
[3]
  pKi: 6.64

## CN(C)CCCC1(c2ccc(F)cc2)OCc2cc(C#N)ccc21 (stereo not drawn) [CITALOPRAM]
Mus musculus [6]
  Activity: Active
Mus musculus [7]
  Activity: Non-toxic

## CC(C)c1ccccc1OCCN1CCC(N(C)S(=O)(=O)c2ccc(F)cc2)CC1
D(2) dopamine receptor
  pKi: 7.30
[1]
  pKi: 6.74
[2]
  pKi: 7.89
[3]
  pKi: 6.42

## Cn1cc(S(=O)(=O)NC2CCN(CCOc3ccccc3-c3ccccc3)CC2)cn1
[8]
  microsomal CLint at 20 µM: > 200 µL/min/mg
[9]
  half-life at 20 µM: < 20 min
[10]
  Retention_time: 3.85 min
[11]
  Retention_time: 4.45 min

## CN(C1CCN(CCOc2ccccc2C(C)(C)C)CC1)S(=O)(=O)c1cccc(F)c1
D(2) dopamine receptor
  pKi: 6.54
[1]
  pKi: 5.35
[2]
  pKi: 7.17
[3]
  pKi: 5.71

## CC(C)c1ccccc1OCCN1CCC(N(C)S(=O)(=O)c2cnn(C)c2)CC1
D(2) dopamine receptor
  pKi: 7.34
[1]
  pKi: 6.46
[2]
  pKi: 8.00
[3]
  pKi: 6.92

## CC(C)c1ccccc1OCCN1CCC(N(C)S(=O)(=O)c2ccccc2)CC1
D(2) dopamine receptor
  pKi: 7.22
[1]
  pKi: 6.85
[2]
  pKi: 8.05
[3]
  pKi: 6.58

## CC(C)c1ccccc1OCCN1CCC(N(CC2CC2)S(=O)(=O)c2cccc(F)c2)CC1
D(2) dopamine receptor
  pKi: 7.82
[1]
  pKi: 6.80
[2]
  pKi: 7.25
[3]
  pKi: 6.37

## Cn1cc(S(=O)(=O)NC2CCN(CCOc3ccccc3C(C)(C)C)CC2)cn1
[8]
  microsomal CLint at 20 µM: > 200 µL/min/mg
[9]
  half-life at 20 µM: < 20 min
[12]
  Retention_time: 3.62 min
[11]
  Retention_time: 4.72 min
